{"source": "ChEMBL document CHEMBL4689842", "about": "“EUbOPEN Chemogenomics Library wave 1” (2021)", "system": "HEK-293T", "experiment": "Multiplex assay against HEK293T;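 on Population Tubulin-Different-Phenotype (%): share of the cells with healthy nuclei that show this phenotype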", "type": "toxicity, cell-based", "conditions": "human", "outline": "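On a CQ1 microscope at 37°C and 5% CO2, live cells were imaged after compound addition. They had been stained at seeding with Hoechst33342, BioTracker Green Microtubule Cytoskeleton Dye, MitoTracker Red and Annexin V Alexa Fluor 680. CellPathfinder machine-learning gating assigned cells to Hoechst high-intensity objects or normal cells, normal cells to healthy, pyknosed or fragmented nuclei, and pyknosed cells to mitotic or apoptotic. Tubulin, mitochondrial-mass and membrane-permeability phenotypes are per cents of healthy-nucleus cells.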", "key": {"[1]": {"conditions": "12 h, 1 µM, compound concentration 1 uM, replicate 1"}, "[2]": {"conditions": "12 h, 1 µM, compound concentration 1 uM, replicate 2"}, "[3]": {"conditions": "12 h, 10 µM, compound concentration 10 uM, replicate 1"}, "[4]": {"conditions": "12 h, 10 µM, compound concentration 10 uM, replicate 2"}, "[5]": {"conditions": "24 h, 1 µM, compound concentration 1 uM, replicate 1"}, "[6]": {"conditions": "24 h, 1 µM, compound concentration 1 uM, replicate 2"}, "[7]": {"conditions": "24 h, 10 µM, compound concentration 10 uM, replicate 1"}, "[8]": {"conditions": "24 h, 10 µM, compound concentration 10 uM, replicate 2"}, "[9]": {"conditions": "48 h, 10 µM, compound concentration 10 uM, replicate 1"}, "[10]": {"conditions": "48 h, 10 µM, compound concentration 10 uM, replicate 2"}}, "note": "Several values for one entry are separate records, joined by “and”; a condition that tells them apart may be missing. Identical values can stand only once."}
{"smiles": "Cl.O=C(c1ccc(Nc2nccc(-c3cc4ccccc4s3)n2)cc1)N1CCC(N2CCCC2)CC1", "values": [{"measurement": "Population Apoptotic (%)", "setting": "[1]", "result": 28, "unit": "%"}, {"measurement": "Population Fragmented Nuclei (%)", "setting": "[1]", "result": 10, "unit": "%"}, {"measurement": "Population Healthy Nuclei (%)", "setting": "[1]", "result": 59, "unit": "%"}, {"measurement": "Population Hoechst High Intensity Objects (%)", "setting": "[1]", "result": 8, "unit": "%"}, {"measurement": "Population Membrane Permeable-Phenotype (%)", "setting": "[1]", "result": 17, "unit": "%"}, {"measurement": "Population Mitochondria Different-Phenotype (%)", "setting": "[1]", "result": 14, "unit": "%"}, {"measurement": "Population Mitotic Cells (%)", "setting": "[1]", "result": 71, "unit": "%"}, {"measurement": "Population Normal (%)", "setting": "[1]", "result": 91, "unit": "%"}, {"measurement": "Population Pyknosed Nuclei (%)", "setting": "[1]", "result": 29, "unit": "%"}, {"measurement": "Population Tubulin-Different-Phenotype (%)", "setting": "[1]", "result": 73, "unit": "%"}, {"measurement": "Total Cell Count", "setting": "[1]", "result": 657}, {"measurement": "Population Apoptotic (%)", "setting": "[2]", "result": 12, "unit": "%"}, {"measurement": "Population Fragmented Nuclei (%)", "setting": "[2]", "result": 4, "unit": "%"}, {"measurement": "Population Healthy Nuclei (%)", "setting": "[2]", "result": 89, "unit": "%"}, {"measurement": "Population Hoechst High Intensity Objects (%)", "setting": "[2]", "result": 3, "unit": "%"}, {"measurement": "Population Membrane Permeable-Phenotype (%)", "setting": "[2]", "result": 11, "unit": "%"}, {"measurement": "Population Mitochondria Different-Phenotype (%)", "setting": "[2]", "result": 20, "unit": "%"}, {"measurement": "Population Mitotic Cells (%)", "setting": "[2]", "result": 87, "unit": "%"}, {"measurement": "Population Normal (%)", "setting": "[2]", "result": 96, "unit": "%"}, {"measurement": "Population Pyknosed Nuclei (%)", "setting": "[2]", "result": 6, "unit": "%"}, {"measurement": "Population Tubulin-Different-Phenotype (%)", "setting": "[2]", "result": 67, "unit": "%"}, {"measurement": "Total Cell Count", "setting": "[2]", "result": 1518}, {"measurement": "Population Apoptotic (%)", "setting": "[3]", "result": "32% and 71%"}, {"measurement": "Population Fragmented Nuclei (%)", "setting": "[3]", "result": "13% and 26%"}, {"measurement": "Population Healthy Nuclei (%)", "setting": "[3]", "result": "21% and 0%"}, {"measurement": "Population Hoechst High Intensity Objects (%)", "setting": "[3]", "result": "17% and 23%"}, {"measurement": "Population Membrane Permeable-Phenotype (%)", "setting": "[3]", "result": "4% and 0%"}, {"measurement": "Population Mitochondria Different-Phenotype (%)", "setting": "[3]", "result": "66% and 100%"}, {"measurement": "Population Mitotic Cells (%)", "setting": "[3]", "result": "67% and 28%"}, {"measurement": "Population Normal (%)", "setting": "[3]", "result": "82% and 76%"}, {"measurement": "Population Pyknosed Nuclei (%)", "setting": "[3]", "result": "65% and 72%"}, {"measurement": "Population Tubulin-Different-Phenotype (%)", "setting": "[3]", "result": "75% and 100%"}, {"measurement": "Population Fragmented Nuclei (%)", "setting": "[4]", "result": "3% and 9%"}, {"measurement": "Population Hoechst High Intensity Objects (%)", "setting": "[4]", "result": "9% and 10%"}, {"measurement": "Population Membrane Permeable-Phenotype (%)", "setting": "[4]", "result": 6, "unit": "%"}, {"measurement": "Population Mitochondria Different-Phenotype (%)", "setting": "[4]", "result": "68% and 75%"}, {"measurement": "Population Normal (%)", "setting": "[4]", "result": "90% and 89%"}, {"measurement": "Population Pyknosed Nuclei (%)", "setting": "[4]", "result": "58% and 87%"}, {"measurement": "Population Tubulin-Different-Phenotype (%)", "setting": "[4]", "result": 97, "unit": "%"}, {"measurement": "Population Apoptotic (%)", "setting": "[5]", "result": 17, "unit": "%"}, {"measurement": "Population Fragmented Nuclei (%)", "setting": "[5]", "result": 8, "unit": "%"}, {"measurement": "Population Healthy Nuclei (%)", "setting": "[5]", "result": 79, "unit": "%"}, {"measurement": "Population Hoechst High Intensity Objects (%)", "setting": "[5]", "result": 7, "unit": "%"}, {"measurement": "Population Membrane Permeable-Phenotype (%)", "setting": "[5]", "result": 24, "unit": "%"}, {"measurement": "Population Mitochondria Different-Phenotype (%)", "setting": "[5]", "result": 9, "unit": "%"}, {"measurement": "Population Mitotic Cells (%)", "setting": "[5]", "result": 82, "unit": "%"}, {"measurement": "Population Normal (%)", "setting": "[5]", "result": 92, "unit": "%"}, {"measurement": "Population Pyknosed Nuclei (%)", "setting": "[5]", "result": 11, "unit": "%"}, {"measurement": "Population Tubulin-Different-Phenotype (%)", "setting": "[5]", "result": 64, "unit": "%"}, {"measurement": "Total Cell Count", "setting": "[5]", "result": 845}, {"measurement": "Population Apoptotic (%)", "setting": "[6]", "result": 3, "unit": "%"}, {"measurement": "Population Fragmented Nuclei (%)", "setting": "[6]", "result": 14, "unit": "%"}, {"measurement": "Population Healthy Nuclei (%)", "setting": "[6]", "result": 82, "unit": "%"}, {"measurement": "Population Hoechst High Intensity Objects (%)", "setting": "[6]", "result": 3, "unit": "%"}, {"measurement": "Population Membrane Permeable-Phenotype (%)", "setting": "[6]", "result": 14, "unit": "%"}, {"measurement": "Population Mitochondria Different-Phenotype (%)", "setting": "[6]", "result": 4, "unit": "%"}, {"measurement": "Population Mitotic Cells (%)", "setting": "[6]", "result": 96, "unit": "%"}, {"measurement": "Population Normal (%)", "setting": "[6]", "result": 96, "unit": "%"}, {"measurement": "Population Pyknosed Nuclei (%)", "setting": "[6]", "result": 2, "unit": "%"}, {"measurement": "Population Tubulin-Different-Phenotype (%)", "setting": "[6]", "result": 42, "unit": "%"}, {"measurement": "Total Cell Count", "setting": "[6]", "result": 2625}, {"measurement": "Population Apoptotic (%)", "setting": "[7]", "result": "80% and 55%"}, {"measurement": "Population Fragmented Nuclei (%)", "setting": "[7]", "result": "24% and 18%"}, {"measurement": "Population Healthy Nuclei (%)", "setting": "[7]", "result": "0% and 14%"}, {"measurement": "Population Hoechst High Intensity Objects (%)", "setting": "[7]", "result": "28% and 19%"}, {"measurement": "Population Membrane Permeable-Phenotype (%)", "setting": "[7]", "result": "0% and 8%"}, {"measurement": "Population Mitotic Cells (%)", "setting": "[7]", "result": "19% and 44%"}, {"measurement": "Population Normal (%)", "setting": "[7]", "result": "71% and 80%"}, {"measurement": "Population Pyknosed Nuclei (%)", "setting": "[7]", "result": "75% and 67%"}, {"measurement": "Population Apoptotic (%)", "setting": "[8]", "result": "58% and 99%"}, {"measurement": "Population Fragmented Nuclei (%)", "setting": "[8]", "result": "7% and 14%"}, {"measurement": "Population Hoechst High Intensity Objects (%)", "setting": "[8]", "result": "17% and 16%"}, {"measurement": "Population Membrane Permeable-Phenotype (%)", "setting": "[8]", "result": 9, "unit": "%"}, {"measurement": "Population Mitochondria Different-Phenotype (%)", "setting": "[8]", "result": "84% and 66%"}, {"measurement": "Population Normal (%)", "setting": "[8]", "result": "82% and 83%"}, {"measurement": "Population Pyknosed Nuclei (%)", "setting": "[8]", "result": "79% and 81%"}, {"measurement": "Population Tubulin-Different-Phenotype (%)", "setting": "[8]", "result": "64% and 66%"}, {"measurement": "Population Apoptotic (%)", "setting": "[9]", "result": 82, "unit": "%"}, {"measurement": "Population Fragmented Nuclei (%)", "setting": "[9]", "result": 35, "unit": "%"}, {"measurement": "Population Healthy Nuclei (%)", "setting": "[9]", "result": 0, "unit": "%"}, {"measurement": "Population Hoechst High Intensity Objects (%)", "setting": "[9]", "result": 30, "unit": "%"}, {"measurement": "Population Membrane Permeable-Phenotype (%)", "setting": "[9]", "result": 0, "unit": "%"}, {"measurement": "Population Mitochondria Different-Phenotype (%)", "setting": "[9]", "result": 100, "unit": "%"}, {"measurement": "Population Mitotic Cells (%)", "setting": "[9]", "result": 17, "unit": "%"}, {"measurement": "Population Normal (%)", "setting": "[9]", "result": 69, "unit": "%"}, {"measurement": "Population Pyknosed Nuclei (%)", "setting": "[9]", "result": 63, "unit": "%"}, {"measurement": "Population Tubulin-Different-Phenotype (%)", "setting": "[9]", "result": 100, "unit": "%"}, {"measurement": "Total Cell Count", "setting": "[9]", "result": 159}, {"measurement": "Population Apoptotic (%)", "setting": "[10]", "result": 100, "unit": "%"}, {"measurement": "Population Fragmented Nuclei (%)", "setting": "[10]", "result": 19, "unit": "%"}, {"measurement": "Population Healthy Nuclei (%)", "setting": "[10]", "result": 4, "unit": "%"}, {"measurement": "Population Hoechst High Intensity Objects (%)", "setting": "[10]", "result": 17, "unit": "%"}, {"measurement": "Population Membrane Permeable-Phenotype (%)", "setting": "[10]", "result": 16, "unit": "%"}, {"measurement": "Population Mitochondria Different-Phenotype (%)", "setting": "[10]", "result": 83, "unit": "%"}, {"measurement": "Population Mitotic Cells (%)", "setting": "[10]", "result": 0, "unit": "%"}, {"measurement": "Population Normal (%)", "setting": "[10]", "result": 82, "unit": "%"}, {"measurement": "Population Pyknosed Nuclei (%)", "setting": "[10]", "result": 75, "unit": "%"}, {"measurement": "Population Tubulin-Different-Phenotype (%)", "setting": "[10]", "result": 66, "unit": "%"}, {"measurement": "Total Cell Count", "setting": "[10]", "result": 146}]}
